Broadly, the IC50 is the concentration needed to halve the response being measured. For orientation: viability means a read-out of living cells in per cent, often relative to untreated cells.

These results are taken from PMC9880397 (Heliyon, 2023).

Common to all, as to type: cell-based
The test system of assay [1] is MCF-7 human breast cancer cells. In words: SRB cytotoxicity assay, MCF-7 cells. The following applies: for IC50: MCF7, 48 h, read-out: IC50 against MCF-7 cells. The procedure, abridged: (§1)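 Cells from ATCC, seeded at about […] in fresh medium at 37 ᵒC and <5% CO2. After 24 h, a DMSO series of test compound (up to 100 μg/mL) was added, then incubated 48 h. Read-out was A570, with DMSO control set as 100% viability.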
In general terms: The SRB assay estimates cell density from bound dye.

Assay [2] has as its system A-549 (Lung) human cancer cells. As to the kind of experiment: SRB cytotoxicity assay, A-549 cells. The note with it: A549, read-out: % Viability of cancer cells A-549. The procedure, abridged:
as §1

Assay [3] relates to HEPG-2 (Liver) human cancer cells. As to the kind of experiment: SRB cytotoxicity assay, HEPG-2 cells. The procedure, abridged: as §1
Assay [4] deals with HCT-116 (Colon) human cancer cells. As to the kind of experiment: SRB cytotoxicity assay, HCT-116 cells. The following applies: HCT-116, read-out: % Viability of cancer cells HCT-116. The procedure, abridged:
as §1

[5] abbreviates: HepG2, read-out: % Viability of cancer cells HEPG-2.
The mark [6] stands for this setting: MCF7, read-out: % Viability of cancer cells MCF-7.

Take `COc1cccc2c1C(=O)c1c(O)c3c(c(O)c1C2=O)C[C@@](O)(C(=O)CO)C[C@@H]3O[C@H]1C[C@H](N)[C@H](O)[C@H](C)O1` [Doxorubicin, doxorubicin, reference compound]: the IC50 in assay [1] was determined as 9.66 µM.

In the case of `O=[N+]([O-])c1ccc(NC(=S)NN=Cc2ccccn2)cc1` [HL^1, 4-(4-Nitrophenyl)-1-((pyridin-2-yl)methylene)thiosemicarbazide], the viability at 41.5 µM in assay [2] turned out to be 71.9%; in assay [3] (setting [5]), 76%; in assay [1] (setting [6]) it was 60%; in assay [4], 80%. In addition, the viability at 83 µM in assay [2] stood at 70.7%; in assay [3] (setting [5]), 48%; in assay [1] (setting [6]) it was 26.4%; in assay [4], 76%. In addition, the viability at 124.5 µM in assay [2] is 69.6%; in assay [3] (setting [5]) it was 39.2%; in assay [1] (setting [6]) it was 23.2%; in assay [4], 63.6%. Also, the viability at 166 µM worked out at 64.1% in assay [2], 33.2% in assay [3] (setting [5]), 9.6% in assay [1] (setting [6]) and 60.4% in assay [4]. Also, the IC50 in assay [3] (HepG2, 48 h, read-out: IC50 against HEPG-2 cells) was determined as 80 µM; in assay [1] it was 52.4 µM.

With `COc1ccc(OC)c(NC(=S)NN=Cc2ccccn2)c1` [HL^2, 4-(2,5-Dimethoxyphenyl)-1-((pyridin-2-yl)methylene)thiosemicarbazide], the IC50 in assay [1] turned out to be 145 µM.
